The source of these data is ChEMBL document CHEMBL2424614, “A novel p-terphenyl derivative inducing cell-cycle arrest and apoptosis in MDA-MB-435 cells through topoisomerase inhibition” (Eur J Med Chem, 2013).

The source made the active and inactive calls. No cut-off for these calls is given here.

In experiment [1] the test system is MDA-MB-435. The experiment in a line: Induction of DNA damage in human MDA-MB-435 cells assessed as phosphorylation of ATM at Ser1981 at 0.5 uM after 12 hrs by Western blotting analysis. Type of experiment: functional, cell-based. In short, it runs like this: (§1)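 Treated MDA-MB-435 cells lysed in ice-cold Tris-HCl pH 7.4 buffer with Triton, phosphatase and protease inhibitors. Lysates clarified, boiled in SDS loading buffer, run on 8-12% SDS-PAGE and blotted. Membranes blocked in 5% skim milk, probed with primary antibodies, then peroxidase secondaries with ECL detection. β-actin as loading control.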

Experiment [2] relates to MDA-MB-435. The experiment in a line: Induction of apoptosis in human MDA-MB-435 cells assessed as viable cells at 0.5 uM after 24 hrs by annexin-V FITC/propidium iodide staining-based flow cytometry (reference value: 98.62 +/- 0.25%). Type of experiment: functional. The note with it: MDA-MB-435, 24 h, read-out: Activity. The method, boiled down: (§2)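 MDA-MB-435 cells treated 24 h, stained with annexin V-FITC/PI per kit instructions, analysed by flow cytometry. Quadrant statistics: lower right taken as apoptotic, upper right as necrotic or post-apoptotic necrotic. Representative of three similar experiments.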

Experiment [3] has as its system MDA-MB-435. As to the kind of experiment: Induction of apoptosis in human MDA-MB-435 cells assessed as late apoptotic cells at 1 uM after 24 hrs by annexin-V FITC/propidium iodide staining-based flow cytometry (reference value: 0.34 +/- 0.08%). It counts as functional. In short, it runs like this:
as §2

Experiment [4] relates to MDA-MB-435. As to the kind of experiment: Induction of apoptosis in human MDA-MB-435 cells assessed as decrease in procaspase 3 expression after 12 to 24 hrs by Western blotting analysis. It counts as functional, cell-based. The method, boiled down:
as §1

The subject of experiment [5] is MDA-MB-435. As to the kind of experiment: Induction of DNA damage in human MDA-MB-435 cells assessed as phosphorylation of H2AX at Ser139 at 0.5 uM after 12 hrs by Western blotting analysis. Type of experiment: functional, cell-based. The method, boiled down:
as §1

Experiment [6] deals with MDA-MB-435. As to the kind of experiment: Induction of DNA damage in human MDA-MB-435 cells assessed as phosphorylation of p53 at Ser15 at 0.5 uM after 12 hrs by Western blotting analysis. Type of experiment: functional, cell-based. In short, it runs like this: as §1
For experiment [7], the system named is MDA-MB-435. The experiment in a line: Cell cycle arrest in human MDA-MB-435 cells assessed as accumulation at sub-G1 phase at 1 uM after 24 hrs by propidium iodide staining-based flow cytometry (reference value: 0.79%). It counts as functional.

Turning to `Oc1ccc(-c2ccc(-c3ccc(O)c(O)c3)cc2)cc1`, the outcome in the experiment with MDA-MB-435 [1], in the experiment with MDA-MB-435 [5] and with MDA-MB-435 [6] was inactive. In the experiment with MDA-MB-435 [2], the viability at 0.5 µM was 81.6%. Also, the Activity with MDA-MB-435 [3] is 8.64%; with MDA-MB-435 [4] it was “Dose-dependent effect”; with MDA-MB-435 [7], 10.5%.
